Test system: MS2 coat protein
Assay: apparent Kd, MS2 coat protein; higher = weaker binding; RNA-MaP array; FMN 200 µM where present
Procedure, shortened: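 On Illumina sequencing-chip clusters, designs were transcribed by stalled E. coli RNA polymerase and titrated with SNAP-549-labelled MS2 coat protein (0.7 or 1.5 nM, doubling to 3 µM), without and then with constant ligand, in 100 mM Tris-HCl pH 7.5, 80 mM KCl, 4 mM MgCl2, BSA, DTT, yeast tRNA and Tween-20. Apparent Kd is the median of filtered per-cluster curve fits to green signal normalised to red-channel RNA signal and control-cluster median Fmax.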

[1] = designed as: OFF switch for flavin mononucleotide, no ligand
[2] = ligand present: flavin mononucleotide, designed as: OFF switch for flavin mononucleotide
[3] = designed as: ON switch for flavin mononucleotide, no ligand
[4] = ligand present: flavin mononucleotide, designed as: ON switch for flavin mononucleotide

Sequence	apparent Kd [1] [nM]	apparent Kd [2] [nM]	apparent Kd [3] [nM]	apparent Kd [4] [nM]
UGCAUGUAAGGAUAUGCAUCCGCCAACGAACCGGCGGCACAGCAGAAGGUACAUGAGGAUCACCCAUGUGUCCC	34.8	195	–	–
AAGCGGGCAGGAUAUGCGUACUCACGGGAAAACUGAAUGGUACAUGAGGAUCACCCAUGUAGAAGGGCUUUGAA	48.4	36.3	–	–
AAAAAGUCAGGAUAUACGAAAAAAAAAAAAAAAAAAAAAAAGUAGAAGGGACAUGAGGAUCACCCAUGUGAAAA	74.7	39.3	–	–
CCUAUGUAAGGAUAUAGCCACAUUACGAAUAAGUAGUGUGGCUAGAAGGUACAUGAGGAUCACCCAUGUAUGGG	195	40.6	–	–
UAUAAUUAGUAGAAGGACGGAGAGUAAGAAGUCGUAGGAUAUACAAAAGACAUGAGGAUCACCCAUGUGAGUAUGUUGGGAAGG	7.05	7.62	–	–
GGAGCUCACAUGAACAUGAGGAUCACCCAUGUAAAUUCUCAUGAGGAUAUGGAUCCUAAUUGGAUCCAGAAGGCAUGGAGCUCC	–	–	1350	316
UAUAUGUCAGGAUAUUAGUUGAGUUAGAAUUUAUCCUCUGCUGAGAAGGGACAUGAGGAUCACCCAUGUUCCUC	15.1	31.5	–	–
UGAUCUUUUGUUAGGAUAUGCUGGCUGAAAAGUCAGCAGAAGGGACAUGAGGAUCACCCAUGUUCUCUCUUUUU	9.66	13.6	–	–
GGUGGACAUGAGGAUCACCCAUGUGAGGAUAUCGGCUGGCUACUGGCUGACGGCUGCUCGAGAAGGCGCAUUGU	40	73.6	–	–
CGCAACUCUUCACAUGUAAACAUGAGGAUCACCCAUGUAUUGAGAAGGAGGAAGAAGAGAGAUUCCUAGGAUAUCAGAGUUGCG	6.42	5.84	–	–
AUCCAGCGAGGAUAUACAUAGUUUUUUUCGUUUUGUCUCGAACAUGAGGAUCACCCAUGUAGAAGGUGCUUCAC	72.5	67.2	–	–
ACAUGAGGAUCACCCAUGUAUAGAAUUGAAUGUUAAGAUACGUAGGAUAUCGAGUUUAGUAUGAUCGAGAAGGACGAUCUGAUA	–	–	19.8	13.6
UUUACGAAAGUCGAACGAUGUAGCAGAAGGACAUGAGGAUCACCCAUGUCAGCUGUAACAGCCAUGUAGGAUAUGCUACAUCCC	5.24	6.49	–	–
AACCCUUGUGUUAGGAUAUGUCACUACCAUAUGCGACAGAAGGAACAUGAGGAUCACCCAUGUGAGUUAGCCAA	42.8	91.1	–	–
ACAUGAGGAUCACCCAUGUAGAAUGAAGAAGGAUGUUACUUGAGACUCACCCAUGUACAUAGGACAUAGGAUAUUCUAAUAAUU	–	–	10.1	7.83
GACAUACAUGAGGAUCACCCAUGUUCAAACGAACAAGGAUAUGUGUGGAAACCAUACUAUACAGAAGGUGUCUGUC	–	–	81.7	97.7
GGUGUCGCAUGAGGAUAUGGUCAGCUUUGCUGACCAGAAGGCAUGUCAAUAGACAUGAGGAUCACCCAUGUAGUUAAGACACCA	–	–	739	48.2
CGUGCACAUGAGGAUCACCCAUGUCGUCGCGAUCAAGGAUAUGAAAGCAGCGUUAUGUUAUCAGAAGGUGAACCUC	–	–	28.1	21.9
AGUCGGAGCAGAGGAUAUACAUGAGGAUCACCCAUGUAAUAGGAUGAAGCCUGGAAACAGGCAAUGUAGAAGGCUGCUCCGACA	60.1	589	–	–
CAUCAUUCUGUAAGGAUAUUAAUCGAGUGACUUAUUAAGAAGGUACAUGAGGAUCACCCAUGUGGGAGGUGAGG	363	947	–	–
CUUGAUCUUGUCAGGAUAUACCUGCCUAGUUGGAGGUAGAAGGGACAUGAGGAUCACCCAUGUAGCCAACCGAC	16.9	19.2	–	–
CGCAUGCGUAGAAUUAGCAGCUGACAGGAUAUGACAUGAGGAUCACCCAUGUGAAUUAAGAAGAGUCAGAAGGGUCACGAUGCG	9.98	9.98	–	–
ACGGUGGUCACAGGAUAUCCGGCCCGCGUGCUCGGAGAAGGGUGACUCAGAACCACAUGAGGAUCACCCAUGUGCCUUGCCGUA	–	–	122	25.1
CUAUACAUAUCAGGAUAUCAUCGCGUGGAUUAACCCUGUGAUUACAUGAGGAUCACCCAUGUGCUUGAGAAGGGAUUACUAUUU	33.7	152	–	–
GUCGAUCACCAGAAGGACAUGAGGAUCACCCAUGUAGGAUAUGGGUAAGACGUCACAUUGGCGUGCAAACGUUUGCGUUCGUAC	–	–	11.9	6.42
AUAGAAGACUAGAAGGACCUAGUUGUAUAUUGUCGAGGUAUAUAAUUAGGUAGGAUAUGGGACAUGAGGAUCACCCAUGUCUUG	–	–	8.27	7.5
GCGUCAGAAUUAAUUGUGUCAUACAGAAGGCAAUAUUAAGGUUAAGACAUGAGGAUCACCCAUGUUGAGGAUAUGUAGUGACGC	10.5	18.6	–	–
AUAAGUCGAGGAUAUACGGGAUGCUAGCGAAAGCUAGCAUAACAUGAGGAUCACCCAUGUAGAAGGCGACAAUA	56.2	104	–	–
